The results in this text go back to ChEMBL document CHEMBL1156333 (Bioorg Med Chem, 2010).

The test system of data set [1] is Punta Toro virus. The data set is described as follows: Antiviral activity against Punta Toro virus infected in african green monkey Vero cells assessed as inhibition of virus-induced cytopathicity. It counts as functional, organism-based. For orientation: Protection from cytopathic effect is a common read-out in antiviral testing.
A short description of data set [2]: Cytotoxicity against human HeLa cells. It counts as cell-based. The gist of the method:
(§1)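 MDCK, HEL and HeLa cultures run alongside the cytopathicity assays received graded compound levels up to 100 μM. Toxicity was scored as the minimum cytotoxic concentration, the lowest level causing a microscopically detectable change in cell morphology.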

Data set [3] can be described thus: Cytotoxicity against human HuH5.2 cells. It counts as cell-based, Huh-5-2.
Data set [4] concerns Respiratory syncytial virus. The data set is described as follows: Antiviral activity against Respiratory syncytial virus Long infected in human HeLa cells assessed as inhibition of virus-induced cytopathicity. It counts as functional, organism-based.
Another data set relates to Hepatitis C virus. The experiment in a line: Antiviral activity against HCV infected in human HuH5.2 cells carrying subgenomic HCV replicon assessed as inhibition of replicon replication by luciferase reporter gene assay. Format: functional, organism-based, Hepacivirus hominis. Conditions: Huh-5-2. The procedure, abridged:
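Huh 5-2 cells are Huh 7 cells carrying the subgenomic replicon I389luc-ubi-neo/NS3-3′/5.1. They were maintained in DMEM with 10% heat-inactivated FCS, non-essential amino acids, penicillin/streptomycin and 250 μg/mL G418. Cells were seeded at 5 × 10^3 cells/well in medium without G418 and exposed to compound.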
(In general: In antiviral work, replicon cells carry a viral genome segment that copies itself.)

Data set [5] can be described thus: Cytotoxicity against MDCK cells. Format: cell-based, Canis lupus familiaris. Conditions: dog. The gist of the method: as §1
A short description of data set [6]: Cytotoxicity against human HEL cells. Format: cell-based. The procedure, abridged:
as §1

Data set [7] has as its system Human immunodeficiency virus 1. The experiment in a line: Antiviral activity against HIV1 3B infected in human CEM cells assessed as inhibition of syncytia formation after 4 days. It counts as functional, organism-based. As to conditions: Human immunodeficiency virus 1, 3B, CCRF-CEM, 96 h. The gist of the method: (§2)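 Human CEM cells (~3 × 10^5 cells/mL) were infected with ~100 CCID50/mL of HIV-1(IIIB) or HIV-2(ROD) and seeded with compound dilutions. After 4 days at 37 °C, syncytia formation was scored microscopically.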

The next data set concerns Feline coronavirus. The experiment in a line: Antiviral activity against Feline coronavirus assessed as inhibition of virus-induced cytopathicity by cell based assay. Conditions: Alphacoronavirus 1. It counts as functional, organism-based.
In data set [8] the test system is Vesicular stomatitis virus. The data set is described as follows: Antiviral activity against Vesicular stomatitis virus infected in human HeLa cells assessed as inhibition of virus-induced cytopathicity. Format: functional, organism-based.
Data set [9] deals with Influenza A virus. The experiment in a line: Antiviral activity against Influenza A virus H3N2 infected in MDCK cells assessed as inhibition of virus-induced cytopathicity. Format: functional, organism-based.
Data set [10] has as its system Respiratory syncytial virus. The experiment in a line: Antiviral activity against Respiratory syncytial virus Long infected in human HeLa cells assessed as inhibition of virus-induced cytopathicity at 100 uM. It counts as functional, organism-based. The gist of the method: (§3)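 Confluent monolayers (Vero for Punta Toro, HeLa for RSV strain Long) were infected with 100 CCID50 of virus. After 1–2 h adsorption, residual virus was removed and cells were incubated with the compound, 100 μM being the highest level tested. Cytopathicity was scored when untreated infected controls reached full cytopathic effect.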

The test system of data set [11] is Influenza B virus. The experiment in a line: Antiviral activity against Influenza B virus infected in MDCK cells assessed as inhibition of virus-induced cytopathicity at 100 uM. It counts as functional, organism-based.
Data set [12] concerns Vesicular stomatitis virus. The data set is described as follows: Antiviral activity against Vesicular stomatitis virus infected in human HeLa cells assessed as inhibition of virus-induced cytopathicity at 100 uM. It counts as functional, organism-based.
The subject of another data set is Human respirovirus 3. The data set is described as follows: Antiviral activity against Parainfluenza 3 virus assessed as inhibition of virus-induced cytopathicity by cell based assay. It counts as functional, organism-based.
Data set [13] deals with Mammalian orthoreovirus 1. The data set is described as follows: Antiviral activity against Reovirus 1 assessed as inhibition of virus-induced cytopathicity by cell based assay. Format: functional, organism-based.
For another data set, the system named is Human alphaherpesvirus 2. The data set is described as follows: Antiviral activity against Herpes simplex virus 2 assessed as inhibition of virus-induced cytopathicity by cell based assay. Format: functional, organism-based.
For data set [14], the system named is Vaccinia virus. The data set is described as follows: Antiviral activity against Vaccinia virus lederle infected in human HEL cells assessed as inhibition of virus-induced cytopathicity at 100 uM. As to conditions: Orthopoxvirus vaccinia. It counts as functional, organism-based.
Data set [15] deals with Influenza B virus. The data set is described as follows: Antiviral activity against Influenza B virus infected in MDCK cells assessed as inhibition of virus-induced cytopathicity. It counts as functional, organism-based.
Another data set concerns Cytomegalovirus. The data set is described as follows: Antiviral activity against Cytomegalovirus assessed as inhibition of virus-induced cytopathicity by cell based assay. It counts as functional, organism-based. Conditions: Human betaherpesvirus 5.
In data set [16] the test system is Influenza A virus. The data set is described as follows: Antiviral activity against Influenza A virus H3N2 infected in MDCK cells assessed as inhibition of virus-induced cytopathicity at 100 uM. Format: functional, organism-based.
Another data set deals with Felid alphaherpesvirus 1. The data set is described as follows: Antiviral activity against Feline herpes virus assessed as inhibition of virus-induced cytopathicity by cell based assay. It counts as functional, organism-based.
The test system of data set [17] is Vaccinia virus. The data set is described as follows: Antiviral activity against Vaccinia virus lederle infected in human HEL cells assessed as inhibition of virus-induced cytopathicity. Format: functional, organism-based. As to conditions: Orthopoxvirus vaccinia.
The next data set concerns Coxsackievirus B4. The data set is described as follows: Antiviral activity against Coxsackievirus B4 assessed as inhibition of virus-induced cytopathicity by cell based assay. Format: functional, organism-based. Conditions: Enterovirus B.
In data set [18] the test system is Human alphaherpesvirus 1. The data set is described as follows: Antiviral activity against thymidine kinase deficient ACV resistant Herpes simplex virus 1 KOS assessed as inhibition of virus-induced cytopathicity by cell based assay. Format: functional, organism-based. As to conditions: Human alphaherpesvirus 1, KOS.
Data set [19] concerns Human immunodeficiency virus 2. The data set is described as follows: Antiviral activity against HIV2 ROD infected in human CEM cells assessed as inhibition of syncytia formation after 4 days. Conditions: Human immunodeficiency virus 2, ISOLATE ROD, CCRF-CEM, 96 h. It counts as functional, organism-based. The gist of the method: as §2
For data set [20], the system named is Punta Toro virus. The data set is described as follows: Antiviral activity against Punta Toro virus infected in african green monkey Vero cells assessed as inhibition of virus-induced cytopathicity at 100 uM. It counts as functional, organism-based. The gist of the method: as §3
Another data set relates to Sindbis virus. The data set is described as follows: Antiviral activity against Sindbis virus assessed as inhibition of virus-induced cytopathicity by cell based assay. Format: functional, organism-based.
Data set [21] has as its system Human alphaherpesvirus 1. The data set is described as follows: Antiviral activity against Herpes simplex virus 1 KOS assessed as inhibition of virus-induced cytopathicity by cell based assay. Format: functional, organism-based. Conditions: Human alphaherpesvirus 1, KOS.
The subject of data set [22] is Punta Toro virus. The experiment in a line: Ratio of compound EC50 over ribavirin antiviral EC50 for Punta Toro virus. Format: functional.
For data set [23], the system named is Vaccinia virus. The data set is described as follows: Ratio of compound EC50 over ribavirin EC50 for Vaccinia virus lederle. Format: functional, Orthopoxvirus vaccinia.

Calls of active or inactive are those of the source. The rule behind the calls is not given here. A value given as a limit tells only on which side of the number the result lay.

Consider `NC(=O)c1ncn([C@@H]2O[C@H](CO)[C@@H](O)[C@H]2O)n1` [RIBAVIRIN], for which the EC50 in the data set with Punta Toro virus [1] turned out to be 183 µM; in [4], 19 µM; in the data set with Hepatitis C virus it was 87 µM. In addition, the MCC in data set [2], in data set [3], in [5] and in [6] was more than 100 µM each time.
For the compound `NC(=O)c1ncn([C@@H]2O[C@H](COP(=O)(N[C@@H](Cc3ccccc3)C(=O)OCc3ccccc3)Oc3cccc4ccccc34)[C@@H](O)[C@H]2O)n1` (stereo not given in full), the concentration for a half-maximal effect (EC50) in [7] is more than 100 µM; in the data set with Feline coronavirus, more than 100 µM; in [8], more than 20 µM; in the data set on Influenza A virus [9], more than 100 µM; in data set [4], more than 20 µM; in the data set with Human respirovirus 3 it was more than 100 µM. Moreover, the EC50 in [13] was more than 100 µM; in the data set with Human alphaherpesvirus 2 it was more than 100 µM; with Hepatitis C virus, more than 70 µM; with Influenza B virus [15], more than 100 µM; with Cytomegalovirus, more than 100 µM; in the data set with Felid alphaherpesvirus 1 it was more than 100 µM. Besides, the half-maximal effective concentration (EC50) is 100 µM with Vaccinia virus [17]; more than 100 µM with Coxsackievirus B4; more than 100 µM in the data set on Human alphaherpesvirus 1 [18]; more than 100 µM in [19]; more than 100 µM in the data set with Sindbis virus; more than 100 µM with Human alphaherpesvirus 1 [21]. The inhibition entry (in data set [10]; in the data set on Influenza B virus [11]; in [12]; in the data set with Vaccinia virus [14]; with Influenza A virus [16]; in the data set on Punta Toro virus [20]) was “inactive” each time. Besides, the MCC in data set [2], in data set [3], in data set [5] and in [6] was more than 100 µM throughout.
For the compound `NC(=O)c1ncn([C@@H]2O[C@H](COP(=O)(NCC(=O)OCc3ccccc3)Oc3cccc4ccccc34)[C@@H](O)[C@H]2O)n1` (stereo not given in full), the EC50 in data set [7] was more than 100 µM; in the data set with Feline coronavirus, more than 100 µM; in the data set with Influenza A virus [9] it was more than 20 µM; in [4], 58 µM; in the data set on Human respirovirus 3, more than 100 µM; in [13], more than 100 µM. For the same compound, the EC50 with Human alphaherpesvirus 2 was more than 100 µM; in the data set on Influenza B virus [15] it was more than 20 µM; with Cytomegalovirus, more than 100 µM; in the data set on Felid alphaherpesvirus 1 it was more than 100 µM; with Vaccinia virus [17] it was 20 µM; with Coxsackievirus B4 it was more than 100 µM. Moreover, the EC50 (with Human alphaherpesvirus 1 [18]; in [19]; with Sindbis virus; in the data set on Human alphaherpesvirus 1 [21]) was more than 100 µM throughout. Also, the Ratio in the data set with Punta Toro virus [22] and in the data set on Vaccinia virus [23] was 3 throughout. Also, the MCC (in [2]; in [3]; with Hepatitis C virus; in data set [5]; in data set [6]) was more than 100 µM each time.
As for `C[C@H](NP(=O)(OC[C@H]1O[C@@H](n2cnc(C(N)=O)n2)[C@H](O)[C@@H]1O)Oc1cccc2ccccc12)C(=O)OCc1ccccc1` (stereo not given in full), the EC50 in [7] was more than 100 µM; in the data set on Feline coronavirus, more than 100 µM; in data set [8], 20 µM; in the data set on Influenza A virus [9] it was 18 µM; in data set [4], 45 µM; in the data set with Human respirovirus 3 it was more than 100 µM. Also, the concentration for a half-maximal effect (EC50) in data set [13] is more than 100 µM; in the data set on Human alphaherpesvirus 2, more than 100 µM; in the data set with Hepatitis C virus it was 68 µM; in the data set with Influenza B virus [15] it was 14 µM; in the data set with Cytomegalovirus, more than 100 µM; in the data set with Felid alphaherpesvirus 1 it was more than 100 µM. Moreover, the concentration for a half-maximal effect (EC50) with Vaccinia virus [17] was 100 µM; in the data set with Coxsackievirus B4, more than 100 µM; in the data set on Human alphaherpesvirus 1 [18], more than 100 µM; in data set [19] it was more than 100 µM; with Sindbis virus it was more than 100 µM; in the data set on Human alphaherpesvirus 1 [21] it was more than 100 µM. Also, the MCC in data set [2], in data set [3], in [5] and in data set [6] was more than 100 µM throughout.

A word on the EC50: it is the concentration at which the effect is half-maximal.
